# Compound activity deposited in PubChem by several laboratories.
# In the library only some 2.6% were active in any assay of this set; here they are far more common.
# Runt-CBFb FRET – inhibitors of human RUNX1 Runt domain binding to CBFb. AID 1496. inhibition, % at 20 µM. Cerulean-Runt/Venus-CBFb FRET ratio 530/480, 1 h. Q01196+Q13951. 220,000 compounds, 0.46% hits;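 active means inhibition over about 50% at 20 µM in the single-dose screen, limit read from the data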;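 further: 0% = DMSO wells and 100% = excess unlabeled CBFb competitor control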
# Target sequence (Q01196 whole entry, looked up, the tested form may be a part): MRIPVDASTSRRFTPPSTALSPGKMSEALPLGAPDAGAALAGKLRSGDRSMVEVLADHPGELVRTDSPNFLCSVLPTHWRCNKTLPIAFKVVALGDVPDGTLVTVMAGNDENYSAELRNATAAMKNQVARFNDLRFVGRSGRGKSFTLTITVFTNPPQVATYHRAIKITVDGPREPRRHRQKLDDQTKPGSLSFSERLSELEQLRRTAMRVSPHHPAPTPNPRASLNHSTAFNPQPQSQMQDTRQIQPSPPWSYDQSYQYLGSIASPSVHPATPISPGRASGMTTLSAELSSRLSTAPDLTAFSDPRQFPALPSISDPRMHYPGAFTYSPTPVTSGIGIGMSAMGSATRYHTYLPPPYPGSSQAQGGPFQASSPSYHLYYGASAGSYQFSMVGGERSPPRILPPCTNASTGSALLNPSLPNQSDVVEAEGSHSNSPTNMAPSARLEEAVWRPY
# Target sequence (Q13951 whole entry, looked up, the tested form may be a part): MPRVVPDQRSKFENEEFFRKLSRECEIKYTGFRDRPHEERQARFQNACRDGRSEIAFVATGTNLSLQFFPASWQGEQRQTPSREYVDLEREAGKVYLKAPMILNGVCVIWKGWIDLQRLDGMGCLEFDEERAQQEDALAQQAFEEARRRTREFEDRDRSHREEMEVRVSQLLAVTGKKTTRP
#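 Schedule: protein complex preformed 1 h, compound exposure 1 h, room temperature, dark; test system: Cerulean-labeled Runt domain protein; amount: 100 nM per protein; buffer or medium: Tris 50 mM pH 7.5, KCl, K2SO4, 0.01% BSA; read-out: loss of energy transfer signal; detection: FRET fluorescence; controls: 5 µM unlabeled CBFb as full-inhibition high control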
# IMP-1 inh – inhibitors of Pseudomonas aeruginosa IMP-1 metallo-beta-lactamase | inhibition, % at 5.6 µM | purified IMP-1, nitrocefin hydrolysis, epi-absorbance fluorescence | 290,000 compounds, 0.45% hits;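 active means inhibition above the mean plus 3 SD of all compounds in the same screening run, cut at about 4.5% in these data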;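 further: 0% = IMP-1 with DMSO and 100% = DMSO wells lacking enzyme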
#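 System: Purified recombinant IMP-1 metallo-beta-lactamase enzyme | Measured by: Fluorescence quenching readout, ex 480/em 530 nm | Replication: Singlicate | Incubation: 15 min preincubation plus 25 min reaction at 25 °C | Evaluation: Percent inhibition from optical density relative to buffer-blank wells | Benchmarks: DMSO with and without IMP-1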
# VIM-2 inhibitor – inhibitors of Pseudomonas aeruginosa VIM-2 metallo-beta-lactamase; purified VIM-2, nitrocefin hydrolysis, epi-absorbance fluorescence; inhibition, % at 5.6 µM; 290,000 compounds, 0.89% hits;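 active means inhibition above the mean of all tested compounds plus 3 SD, cutoff set per screening run, cut at about 7.5% in these data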;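 further: red hydrolysis product quenches plate fluorescence so inhibitors raise well fluorescence; 0% = enzyme with DMSO and 100% = DMSO without enzyme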
# Runt-SMMHC FRET – Runt domain-CBFb-SMMHC interaction inhibition | Q01196+Q13951 | Cerulean-Runt/Venus-CBFb-SMMHC FRET ratio 530/480, 1 h | inhibition, % at 20 µM | 220,000 compounds, 0.74% hits | AID 1434;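 active means mean inhibition across duplicate retests at 20 µM reaching about 50%, limit read from the data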;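 further: 0% = DMSO wells and 100% = wells with excess untagged CBFb-SMMHC; inhibitors lower the FRET ratio by blocking Runt binding to CBFb-SMMHC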
# RanGTP-Imp inh – inhibitors of RanGTP-importin-beta interaction, primary screen, biochemical, FRET, CFP-Ran, YFP-importin-beta, homogeneous | inhibition, % (no concentration beside the values) | AID 2216 | cell-free CFP-Ran/YFP-importin-beta FRET ratio | 300,000 compounds, 1.1% hits;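 active means more than half of the replicate wells show a fall in the fluorescence ratio signal beyond about 16%, limit read from the data, passing the limit was not always enough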;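 further: 0% = DMSO wells and 100% = Ran loaded with GDP instead of GTP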
# The depositor's hits bear a star; u = inconclusive; x = no result shown.
SMILES,Runt-CBFb FRET,IMP-1 inh,VIM-2 inhibitor,Runt-SMMHC FRET,RanGTP-Imp inh
Cc1ccc(Cl)cc1-n1c(=O)cc(N2CCN(C(=O)c3ccco3)CC2)[nH]c1=O,-0.6,-2.9,-2.7,1.7,32.4*
Cc1cccc2nc(CNC(=O)C3CCC(=O)N(Cc4ccccc4F)C3)cn12 (stereo not drawn),x,-2.1,-1.8,x,-1.5
CCOC(=O)C1CCN(C(=O)CCn2c(=O)c3cccn3c3cccnc32)CC1,x,-2.7,3.8,x,5.1
CCOC(=O)C1=C(CSc2nc(CC)c(C)cc2C#N)OC(N)=C(C#N)C1c1ccccc1 (stereo not drawn),24.8,-0.3,-1.3,44.7,21.8*
CCn1c(SCC(=O)NC2CCCCC2)nc2ccccc2c1=O,x,-3.7,-4.5,x,3.8
CCOc1ccc(NC(=O)CC2C(=O)N(c3cccc(OC)c3)C(=O)N2C(C)C)cc1 (stereo not drawn),0.8,-0.9,-0.5,-4.4,u
CCOC(=O)C1=C(CSc2nc3c(cc2C#N)CN(C)CC3)OC(N)=C(C#N)C1c1ccc(Cl)cc1 (stereo not drawn),23.4,1.1,1.8,58.6*,26.9*
O=C(CN1C(=O)/C(=C/c2ccccc2Cl)SC1=S)NC1C=CS(=O)(=O)C1 (stereo not drawn),x,12.0*,-3.0,x,-1.8
O=C(CN1CCN(Cc2ccc3c(c2)OCO3)CC1)N1CCc2[nH]c3ccccc3c2C1,-6.2,-1.5,-0.1,-10.5,32.0*
O=C(O)c1cccc2[nH]c(C(F)(F)F)nc12,1.0,-1.2,-5.4,-3.1,-2.6
Cc1nn(-c2ccccc2)c2sc(C(=O)NNC(=O)COc3ccccc3)cc12,121.0*,-3.3,-3.5,128.0,1.1
Cc1c(O)c(CN2CCCC2)cc2c3c(c(=O)oc12)CCC3,25.5,-2.7,9.6*,37.1,14.2
CC(C)CC(=O)NC(NC(=S)Nc1cccc2cccnc12)C(Cl)(Cl)Cl (stereo not drawn),6.3,-3.9,-1.7,4.4,5.7
CN(C)CCn1c(SCc2ccccc2C#N)nc2c(sc3ccccc32)c1=O,x,2.5,10.4*,x,0.9
COc1cccc2c1C(=O)c1c(O)c3c(c(O)c1C2=O)C[C@@](O)(C(C)=O)C[C@@H]3O[C@H]1C[C@H](N)[C@H](O)[C@H](C)O1,-20.0,2.1,18.8*,-79.3,x
c1ccc(C2COC(c3cccs3)=N2)cc1 (stereo not drawn),-0.2,-2.8,-3.7,1.2,4.2
COc1ccc(CCN2C(=O)CC(Cc3ccccc3)C2=O)cc1OC (stereo not drawn),0.9,-2.5,-1.5,1.1,-2.0
Cn1c(=N)c(S(=O)(=O)c2ccc(Cl)cc2)cc2c(=O)n3ccccc3nc21,x,0.8,0.8,x,x
CC1CCCN(C(=O)c2cc3c(=O)n4ccccc4nc3s2)C1 (stereo not drawn),x,-2.0,4.1,x,-1.3
Cc1cccc(-c2nnc(SCC(=O)N3CCOCC3)o2)c1,x,1.5,-0.6,x,3.8
COc1ccc(NC2CCCN(C(=O)c3cccc(C)n3)C2)cc1OC (stereo not drawn),x,0.3,3.1,x,4.6
COc1ccc(CCNC(=O)CCc2cn(C)c3ccccc23)c(OC)c1OC,x,-0.8,-0.4,x,0.7
COCc1cc(CN2CCCC2)c(O)c2ncccc12,2.0,-0.4,8.2*,5.7,14.3
COc1ccc(C)cc1NCc1cc(=O)oc2cc(-c3ccccc3)c(O)cc12,-0.1,-3.0,-3.8,-14.9,-1.7
Cc1cc(=O)oc2cc(OC(=O)c3nn(C(C)C)c(=O)c4ccccc34)ccc12,41.7,-1.1,2.6,89.9*,2.2
SMILES,Runt-CBFb FRET,IMP-1 inh,VIM-2 inhibitor,Runt-SMMHC FRET,RanGTP-Imp inh
Nc1cc(N)nc(SCc2cc(=O)oc3cc4c(cc23)CCC4)n1,0.4,-0.7,1.5,-2.4,31.1*
Cc1ccc(Nc2[nH]c(=O)c3ccccc3c2C(=O)c2ccccc2)cc1,x,x,x,x,27.4*
COc1ccc(/C=C(/C#N)C(=O)Nc2cccnc2)cc1OC,0.2,-1.6,-8.5,1.2,-0.7
Cc1cc(=O)oc2c(CN3CCN(C)CC3)c(O)c(Cl)cc12,97.2*,-3.2,-1.6,136.2*,14.1
OCCN1CCN(c2nc(-c3ccccc3O)nc3ccccc23)CC1,x,-1.6,10.8*,x,0.3
Cn1c(NC(=O)c2cc(-c3ccc4c(c3)OCO4)nc3ccccc23)cc(=O)n(C)c1=O,61.5*,-2.0,-2.6,4.8,-1.8
Cc1ccc(NC(=O)COC(=O)CN2C(=O)c3ccccc3C2=O)cc1S(=O)(=O)N(C)C,-0.1,-1.4,-1.6,1.1,39.8*
Cc1cccc(NC(=O)/C(C#N)=C/c2cn(CC(=O)NCc3ccco3)c3ccccc23)c1,-86.6,-3.1,-3.6,11.0,x
Nc1cc(-c2ccccc2)nn1Cc1ccccc1,-0.6,-4.0,-1.1,-1.9,31.6*
COc1ccc2no[n+]([O-])c2c1,1.7,0.3,2.3,-8.3,5.6
CCOC(=O)C1=C(CSc2nc(C)cc(C)c2C#N)OC(N)=C(C#N)C1c1ccccc1 (stereo not drawn),22.8,-1.1,2.2,28.6,u
CC(=O)c1ccc(NC(=O)NC2CC(=O)N(c3ccc4c(c3)OCCO4)C2)cc1 (stereo not drawn),x,x,x,x,-2.8
COc1cccc(/C=N/Nc2nn3cnnc3c3ccccc23)c1,2.1,-4.3,12.1*,-2.2,-0.1
O=C(O)c1ccc(N/N=C/C=C/c2ccccc2)cc1,19.5,-3.0,-2.5,20.7,85.4*
Cc1ccc2c(c1)nnn2C1CCN(CC(=O)Nc2ccccc2N2CCOCC2)CC1,83.6*,-2.1,-2.7,2.5,4.3
c1ccc(-c2cn3nc4c(nc3n2)CCCC4)cc1,1.5,-5.7,-6.3,-4.0,82.8*
Cn1cnnc1SCC(=O)c1cc2ccccc2o1,0.5,-1.4,-4.1,0.1,-0.5
CN(c1ccccc1)S(=O)(=O)c1cccc(C(=O)NCCCN2CCCC2=O)c1,x,x,x,x,-3.9
O=c1nc2ccc(Cl)cn2c2ccc(S(=O)(=O)N3CCOCC3)cc12,x,-1.6,11.2*,x,u
c1ccc(CNc2cncnc2)cc1,x,-1.8,-1.2,x,-0.4
O=C(CSc1nnc(NC(=O)c2ccccc2Cl)s1)Nc1ccc2c(c1)oc1ccccc12,-1.1,-0.5,1.3,-2.0,3.1
c1ccc2c(Nc3ccc4c(c3)OCCO4)c3c(nc2c1)CCC3,0.7,-1.8,8.2*,-2.3,5.6
NS(=O)(=O)c1ccc(CCNC(=O)CCS(=O)(=O)c2ccc(Br)cc2)cc1,x,7.8*,-0.6,x,4.0
COc1cc(C(=O)Nc2ccc3c(c2)N(C(=O)CN2CCN(C)CC2)c2ccccc2CC3)cc(OC)c1OC,0.1,-3.4,-0.4,1.1,-0.1
c1ccc(-c2nnc(SCC3CCCCO3)nc2-c2ccccc2)cc1 (stereo not drawn),9.8,-1.3,-1.9,2.8,-4.7
O=C1C2CC=C(Cl)CC2C(=O)N1CCc1ccccc1 (stereo not drawn),-16.3,6.9*,-1.2,-35.5,-4.6
CSc1ccccc1OCc1cc(C(=O)NC2CCOC2)no1 (stereo not drawn),x,-1.1,0.3,x,0.1
